Data published in ChEMBL document CHEMBL1938291, “Activity of novel quinoxaline-derived chalcones on in vitro glioma cell proliferation” (Eur J Med Chem, 2012).
≈ marks a conversion by molar mass, not a printed value. Calls of active or inactive are those of the source. The rule behind the calls is not given here.

What was measured:
[1] = test system: C6; test: Cytotoxicity against rat C6 cells at 5 ug/ml after 48 hrs by MTT assay; assay type: functional
How it was run: (§1)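 MTT viability assay. C6 seeded at 1×10^3 cells/well in DMEM/5% FBS and U-138 MG in DMEM/15% FBS. Exposed to 0.1, 0.5, 1, 5, 10 μg/ml for 24, 48 or 72 h, or to AS605240 at 100 nM, 10 μM or 30 μM for 48 h. Vehicle 0.01% DMSO. Viability given as % of control, mean ± SEM of 3 experiments in triplicate. IC50 as geometric mean with 95% confidence limits.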

[2] = Cytotoxicity against human U138MG cells at 5 ug/ml after 48 hrs by MTT assay; assay type: functional, U138-MG; how it was run: as §1
[3] = test system: C6; test: Cytotoxicity against rat C6 cells after 48 hrs by MTT assay; assay type: functional, cell-based; settings: C6, 48 h; how it was run: as §1
[4] = test system: C6; test: Cytotoxicity against rat C6 cells at 0.1 to 0.5 ug/ml by MTT assay; assay type: functional, cell-based; settings: TDE = time-dependent effect; how it was run: as §1
[5] = test system: C6; test: Antiproliferative activity against rat C6 cells at 0.1 to 0.5 ug/ml after 24 hrs by hemocytometric analysis; assay type: functional, cell-based
How it was run: (§2)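 Cell-count proliferation assay. U-138 MG seeded at 1×10^4 cells/well in DMEM/15% FBS and C6 at 5×10^3 cells/well in DMEM/5% FBS, grown 24 h. Medium changed, then chalcones (0.1–10 μg/ml) or AS605240 (100 nM, 10 μM, 30 μM) added. Cells washed in Ca/Mg-free PBS, trypsin/EDTA-detached and counted in a Neubauer chamber. Inhibition versus control, mean ± SEM of 3 experiments in triplicate.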

[6] = test system: U138-MG; test: Cytotoxicity against human U138MG cells at 0.1 to 0.5 ug/ml after 48 to 72 hrs by MTT assay; assay type: functional, cell-based; how it was run: as §1
[7] = test system: U138-MG; test: Cytotoxicity against human U138MG cells at 0.1 to 0.5 ug/ml by MTT assay; assay type: functional, cell-based; settings: TDE = time-dependent effect; how it was run: as §1
[8] = test system: C6; test: Antiproliferative activity against rat C6 cells at 5 ug/ml after 24 to 72 hrs by hemocytometric analysis; assay type: functional; how it was run: as §2
[9] = test system: C6; test: Antiproliferative activity against rat C6 cells at 0.1 to 0.5 ug/ml by hemocytometric analysis; assay type: functional, cell-based; settings: TDE = time-dependent effect; how it was run: as §2
[10] = test system: U138-MG; test: Antiproliferative activity against human U138MG cells at 0.1 to 0.5 ug/ml after 24 hrs by hemocytometric analysis; assay type: functional, cell-based; how it was run: as §2
[11] = test system: C6; test: Antiproliferative activity against rat C6 cells at 0.1 to 0.5 ug/ml after 48 to 72 hrs by hemocytometric analysis; assay type: functional, cell-based; how it was run: as §2
[12] = test system: C6; test: Cytotoxicity against rat C6 cells at 0.1 to 0.5 ug/ml after 24 hrs by MTT assay; assay type: functional, cell-based; how it was run: as §1
[13] = test system: U138-MG; test: Antiproliferative activity against human U138MG cells at 0.1 to 0.5 ug/ml after 48 to 72 hrs by hemocytometric analysis; assay type: functional, cell-based; how it was run: as §2
[14] = test system: C6; test: Antiproliferative activity against rat C6 cells after 24 to 72 hrs by hemocytometric analysis; assay type: functional, cell-based; how it was run: as §2
[15] = test system: U138-MG; test: Cytotoxicity against human U138MG cells at 0.1 to 0.5 ug/ml after 24 hrs by MTT assay; assay type: functional, cell-based; how it was run: as §1
[16] = test system: U138-MG; test: Antiproliferative activity against human U138MG cells at 0.1 to 0.5 ug/ml by hemocytometric analysis; assay type: functional, cell-based; settings: TDE = time-dependent effect; how it was run: as §2
[17] = Antiproliferative activity against human U138MG cells after 24 to 72 hrs by hemocytometric analysis; assay type: functional, cell-based; settings: U138-MG; how it was run: as §2
[18] = Antiproliferative activity against human U138MG cells at 5 ug/ml after 24 to 72 hrs by hemocytometric analysis; assay type: functional, U138-MG; how it was run: as §2
[19] = test system: C6; test: Cytotoxicity against rat C6 cells at 0.1 to 0.5 ug/ml after 48 to 72 hrs by MTT assay; assay type: functional, cell-based; how it was run: as §1
[20] = test system: C6; test: Inhibition of PI3Kgamma-mediated Akt activation in rat C6 cells at 5 ug/ml after 15 mins by flow cytometric analysis; assay type: cell-based
How it was run: (§3)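 C6 cells (2×10^5/well) grown 24 h in 5% FBS DMEM, then serum-starved 24 h in 0.5% FBS. Treated with 5 μg/ml test compound or 30 μM AS605240 plus 5% FBS stimulus, 15 or 30 min. Cells trypsinized, fixed, permeabilized, stained 30 min with AKT antibody and read by flow cytometry. Controls: unstimulated, and 5% FBS plus 0.01% DMSO.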

[21] = test system: C6; test: Cell cycle arrest in rat C6 cells assessed as accumulation at sub-G1/G0 phase after 6 hrs by flow cytometric analysis; assay type: functional, cell-based
How it was run: (§4)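 C6 cells at 3×10^5 per well, in triplicate, given 0.1% DMSO vehicle or 2.5 μg/ml for 6, 12 or 24 h. Ethanol-fixed (70%), stained with propidium iodide/RNase/Triton, 10,000 cells acquired by flow cytometry. Results are relative cell numbers in sub-G1/G1, S and G2/M, from 6 independent experiments.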

[22] = test system: C6; test: Cell cycle arrest in rat C6 cells assessed as accumulation at sub-G1/G0 phase after 12 hrs by flow cytometric analysis; assay type: functional, cell-based; how it was run: as §4
[23] = test system: C6; test: Inhibition of PI3Kgamma-mediated Akt activation in rat C6 cells at 5 ug/ml after 30 mins by flow cytometric analysis; assay type: cell-based; how it was run: as §3
[24] = test system: C6; test: Cell cycle arrest in rat C6 cells assessed as accumulation at sub-G1/G0 phase at 2.5 ug/ml after 24 hrs by flow cytometric analysis (reference value: 57.9%); assay type: functional; how it was run: as §4
[25] = Antiproliferative activity against human U138MG cells at 2 ug/ml after 48 hrs by hemocytometric analysis; assay type: functional; settings: U138-MG
How it was run: (§5)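 Doxorubicin at 2 μg/mL for 48 h on C6 and U-138 MG cells. Proliferation measured as percentage inhibition.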

[26] = test system: C6; test: Antiproliferative activity against rat C6 cells at 2 ug/ml after 48 hrs by hemocytometric analysis; assay type: functional; settings: C6, 48 h; how it was run: as §5
[27] = test system: C6; test: Cytotoxicity against rat C6 cells at 100 nM after 48 hrs by MTT assay; assay type: functional, cell-based; how it was run: as §1
[28] = test system: C6; test: Antiproliferative activity against rat C6 cells assessed as growth inhibition at 30 uM after 48 hrs by hemocytometric analysis; assay type: functional; settings: C6, 48 h, read-out: GI; how it was run: as §2
[29] = Growth inhibition of human U138MG cells at 30 uM after 48 by MTT assay; assay type: functional; settings: U138-MG, read-out: GI; how it was run: as §1
[30] = test system: U138-MG; test: Cytotoxicity against human U138MG cells at 100 nM after 48 by MTT assay; assay type: functional, cell-based; how it was run: as §1
[31] = test system: U138-MG; test: Antiproliferative activity against human U138MG cells at 100 nM after 48 by hemocytometric analysis; assay type: functional, cell-based; how it was run: as §2
[32] = test system: C6; test: Antiproliferative activity against rat C6 cells at 100 nM after 48 hrs by hemocytometric analysis; assay type: functional, cell-based; how it was run: as §2
[33] = test system: C6; test: Growth inhibition of rat C6 cells at 30 uM after 48 hrs by MTT assay; assay type: functional; settings: C6, 48 h, read-out: GI; how it was run: as §1
[34] = test system: C6; test: Inhibition of PI3Kgamma-mediated Akt activation in rat C6 cells at 30 uM after 30 mins by flow cytometric analysis; assay type: cell-based; how it was run: as §3
[35] = Antiproliferative activity against human U138MG cells assessed as growth inhibition at 30 uM after 48 by hemocytometric analysis; assay type: functional; settings: U138-MG, read-out: GI; how it was run: as §2
[36] = test system: C6; test: Inhibition of PI3Kgamma-mediated Akt activation in rat C6 cells at 30 uM after 15 mins by flow cytometric analysis; assay type: cell-based; how it was run: as §3

Compound	Imax [1] [%]	Imax [2] [%]	IC50 [3] [µg/mL]	Activity [4]	Activity [5]	Activity [6]	Activity [7]	Imax [8] [%]	Activity [9]	Activity [10]	Activity [11]	Activity [12]	Activity [13]	IC50 [14] [µg/mL]	Activity [15]	Activity [16]	IC50 [17] [µg/mL]	Imax [18] [%]	Activity [19]	also measured
O=C(/C=C/c1ccc2nccnc2c1)c1ccc([N+](=O)[O-])cc1	26	9	–	–	–	–	–	–	–	–	–	–	–	–	–	–	–	–	–	–
O=C(/C=C/c1ccc2nccnc2c1)c1ccccc1	60	21	4.63 (≈ 17.8 µM)	–	–	–	–	–	–	–	–	–	–	–	–	–	–	–	–	–
O=C(/C=C/c1ccc2nccnc2c1)c1ccc2c(c1)OCO2	55	15	8.39 (≈ 27.6 µM)	–	–	–	–	–	–	–	–	–	–	–	–	–	–	–	–	–
COc1ccc(C(=O)/C=C/c2ccc3nccnc3c2)cc1	53	34	4.42 (≈ 15.2 µM)	tde	inactive	Active	tde	90	tde	inactive	Active	inactive	Active	2.19 (≈ 7.54 µM)	inactive	tde	2.67 (≈ 9.2 µM)	84	Active	–
COc1ccc(OC)c(C(=O)/C=C/c2ccc3nccnc3c2)c1	50	36	2.66 (≈ 8.3 µM)	tde	inactive	Active	tde	85	tde	inactive	Active	inactive	Active	1.35 (≈ 4.21 µM)	inactive	tde	2.64 (≈ 8.24 µM)	87	Active	inhibition [20]: 60%; Activity [21]: Active; Activity [22]: Active; inhibition [23]: 46%; Activity [24]: 66.4%
O=C(/C=C/c1ccc2nccnc2c1)c1ccc(Br)cc1	56	16	9.19 (≈ 27.1 µM)	–	–	–	–	–	–	–	–	–	–	–	–	–	–	–	–	–
COc1ccc(C(=O)/C=C/c2ccc3nccnc3c2)c(OC)c1	52	42	4.6 (≈ 14.4 µM)	tde	inactive	Active	tde	67	tde	inactive	Active	inactive	Active	1.53 (≈ 4.78 µM)	inactive	tde	2.48 (≈ 7.74 µM)	86	Active	–
COc1cccc2c1C(=O)c1c(O)c3c(c(O)c1C2=O)C[C@@](O)(C(=O)CO)C[C@@H]3O[C@H]1C[C@H](N)[C@H](O)[C@H](C)O1 [DOXORUBICIN]	–	–	–	–	–	–	–	–	–	–	–	–	–	–	–	–	–	–	–	inhibition at 2 µg/mL [25]: 31%; inhibition at 2 µg/mL [26]: 27%
O=C1NC(=O)/C(=C/c2ccc3nccnc3c2)S1	–	–	–	–	–	–	–	–	–	–	–	–	–	–	–	–	–	–	–	Activity [27]: inactive; inhibition of growth at 30 µM [28]: 73%; inhibition of growth at 30 µM [29]: 10%; Activity [30]: inactive; Activity [31]: inactive; Activity [32]: inactive; inhibition of growth at 30 µM [33]: 35%; inhibition [34]: 41%; inhibition of growth at 30 µM [35]: 10%; inhibition [36]: 31%
COc1ccc(C(=O)/C=C/c2ccc3nccnc3c2)cc1OC	51	33	4.16 (≈ 13 µM)	tde	inactive	Active	tde	82	tde	inactive	Active	inactive	Active	1 (≈ 3.12 µM)	inactive	tde	2.29 (≈ 7.15 µM)	84	Active	–
